Reference: ChEMBL document CHEMBL1649438, “Activities of ceftobiprole and other cephalosporins against extracellular and intracellular (THP-1 macrophages and keratinocytes) forms of methicillin-susceptible and methicillin-resistant Staphylococcus aureus” (Antimicrob Agents Chemother, 2009)
Converted amounts (≈) assume the structure as drawn.

Assays:
[1] = system: Staphylococcus aureus; experiment: Antimicrobial activity against Panton-valentine leucocidin-positive community-acquired methicillin-resistant Staphylococcus aureus STA 44 infected in human THP-1 cells assessed as bacterial count per mg of cell protein at high extracellular compound concentration after 24 hrs; type: functional
How it was run: (§1)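 THP-1 human macrophages infected with S. aureus (postphagocytosis inoculum 1.5 × 10^6 to 3.0 × 10^6 CFU/mg cell protein), then incubated 24 h with increasing extracellular antibiotic concentrations. Change in log10 CFU/mg cell protein from the postphagocytosis inoculum, n = 3. Hill function fitted on log-transformed data. Low-concentration value (E0) and high-concentration value (Emax) are extrapolated. Where a pH is given, concentrations are expressed as multiples of the broth MIC at that pH.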

[2] = system: Staphylococcus aureus; experiment: Ratio of MIC for hospital-acquired methicillin-resistant Staphylococcus aureus ATCC 33591 by microdilution method at pH 7.4 to ratio of MIC for hospital-acquired methicillin-resistant Staphylococcus aureus ATCC 33591 by microdilution method at pH 5.5; type: functional
How it was run: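 MICs were determined by broth microdilution at pH 7.4 and pH 5.5. Broth was adjusted before inoculation, and pH was confirmed maintained (±0.1 unit) at the end.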

[3] = system: Staphylococcus aureus; experiment: Bacteriostatic activity against Panton-valentine leucocidin-positive community-acquired methicillin-resistant Staphylococcus aureus N4090440 infected in human THP-1 cells assessed as change in bacterial count after 24 hrs at pH 5.5; type: functional
How it was run: (§2)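 THP-1 macrophages infected as described previously, with a postphagocytosis inoculum of 1.5 × 10⁶ to 3.0 × 10⁶ CFU/mg cell protein. Cells were exposed 24 h to increasing extracellular antibiotic concentrations. Response is the change in log10 CFU/mg protein from the inoculum (n = 3), fitted to a Hill function. E0 and Emax were extrapolated to infinitely low and high concentrations. EC50 and static concentration (graphical interpolation) are expressed as multiples of the broth MIC at pH 5.5 or 7.4.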

[4] = system: Staphylococcus aureus; experiment: Antimicrobial activity against methicillin-resistant Staphylococcus aureus ATCC 33591 infected in human keratinocytes assessed as bacterial count per mg of cell protein at high extracellular compound concentration after 24 hrs; type: functional
How it was run: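 Primary human skin keratinocytes were grown in defined keratinocyte serum-free medium, infected with a postphagocytosis inoculum of 1.5 × 10⁶ to 3.0 × 10⁶ CFU/mg cell protein, then exposed 24 h to increasing extracellular antibiotic concentrations. Change in log10 CFU/mg protein from the inoculum was fitted to a Hill equation with slope 1. E0 and Emax were extrapolated to infinitely low and high concentrations, in total drug mg/liter.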

[5] = system: Staphylococcus aureus; experiment: Antimicrobial activity against Panton-valentine leucocidin-positive community-acquired methicillin-resistant Staphylococcus aureus NRS192 infected in human THP-1 cells assessed as bacterial count per mg of cell protein at low extracellular compound concentration after 24 hrs at pH 7.4; type: functional; conditions: pooled result: one value given for 6 cell lines, strains, targets or settings; how it was run: as §1
[6] = system: Staphylococcus aureus; experiment: Antimicrobial activity against Panton-valentine leucocidin-positive community-acquired methicillin-resistant Staphylococcus aureus N4042228 infected in human THP-1 cells assessed as bacterial count per mg of cell protein at low extracellular compound concentration after 24 hrs; type: functional; how it was run: as §1
[7] = system: Staphylococcus aureus; experiment: Antimicrobial activity against hospital-acquired methicillin-resistant Staphylococcus aureus ATCC 33592 infected in human THP-1 cells assessed as change in bacterial count after 24 hrs at pH 7.4; type: functional, organism-based; conditions: ATCC 33592, THP-1, 24 h; how it was run: as §2
[8] = system: Staphylococcus aureus; experiment: Antimicrobial activity against methicillin-susceptible Staphylococcus aureus ATCC 11632 infected in human THP-1 cells assessed as change in bacterial count after 24 hrs at pH 5.5; type: functional, organism-based; conditions: ATCC 11632, THP-1, 24 h; how it was run: as §2
[9] = system: Staphylococcus aureus; experiment: Antimicrobial activity against hospital-acquired vancomycin-intermediate Staphylococcus aureus NRS126 infected in human THP-1 cells assessed as change in bacterial count after 24 hrs at pH 7.4; type: functional, organism-based; conditions: NRS126, THP-1, 24 h; how it was run: as §2
[10] = system: Staphylococcus aureus; experiment: Antimicrobial activity against methicillin-susceptible Staphylococcus aureus […] infected in human THP-1 cells assessed as change in bacterial count after 24 hrs; type: functional, organism-based; conditions: THP-1, 24 h; how it was run: as §2
[11] = system: Staphylococcus aureus; experiment: Bacteriostatic activity against methicillin-susceptible Staphylococcus aureus NRS52 infected in human THP-1 cells assessed as change in bacterial count after 24 hrs at pH 5.5; type: functional
How it was run: (§3)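 Human THP-1 macrophage-like cells were infected with S. aureus to a postphagocytosis inoculum of 1.5 × 10^6 to 3.0 × 10^6 CFU/mg cell protein. Cells were then exposed 24 h to increasing extracellular antibiotic concentrations. Response was the log10 CFU change per mg protein from the postphagocytosis inoculum, n = 3. A Hill function was fitted on log-transformed axes. E0 and Emax were extrapolated to infinitely low and high concentrations. Cs was read by graphical interpolation. Concentrations were expressed as multiples of the broth MIC at pH 5.5 or pH 7.4.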

[12] = system: Staphylococcus aureus; experiment: Antimicrobial activity against methicillin-susceptible Staphylococcus aureus ATCC 25923 infected in human keratinocytes assessed as bacterial count per mg of cell protein at high extracellular compound concentration after 24 hrs; type: functional
How it was run: (§4)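 Primary human skin keratinocytes were grown in defined keratinocyte serum-free medium and infected with S. aureus to 1.5 × 10^6 to 3.0 × 10^6 CFU/mg cell protein. Cells were exposed 24 h to increasing extracellular concentrations. Response was the log10 CFU change from the postphagocytosis inoculum, fitted by a Hill equation with slope 1. Cs is the concentration giving CFU equal to the original inoculum, found by graphical interpolation.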

[13] = system: Staphylococcus aureus; experiment: Antimicrobial activity against hospital-acquired methicillin-resistant Staphylococcus aureus […] infected in human THP-1 cells assessed as bacterial count per mg of cell protein at low extracellular compound concentration after 24 hrs; type: functional; how it was run: as §2
[14] = system: Staphylococcus aureus; experiment: Antimicrobial activity against Panton-valentine leucocidin-positive community-acquired methicillin-resistant Staphylococcus aureus STA 44 infected in human THP-1 cells assessed as change in bacterial count after 24 hrs at pH 7.4; type: functional, organism-based; conditions: STA 44, THP-1, 24 h; how it was run: as §1
[15] = system: Staphylococcus aureus; experiment: Antimicrobial activity against hospital-acquired vancomycin-intermediate Staphylococcus aureus NRS18 infected in human THP-1 cells assessed as bacterial count per mg of cell protein at high extracellular compound concentration after 24 hrs at pH 5.5; type: functional; how it was run: as §3
[16] = system: Staphylococcus aureus; experiment: Antimicrobial activity against hospital-acquired methicillin-resistant Staphylococcus aureus […] infected in human THP-1 cells assessed as bacterial count per mg of cell protein at high extracellular compound concentration after 24 hrs; type: functional; how it was run: as §2
[17] = system: Staphylococcus aureus; experiment: Antimicrobial activity against Panton-valentine leucocidin-positive community-acquired methicillin-resistant Staphylococcus aureus STA 228 infected in human THP-1 cells assessed as bacterial count per mg of cell protein at high extracellular compound concentration after 24 hrs at pH 5.5; type: functional; how it was run: as §1
[18] = system: Staphylococcus aureus; experiment: Antimicrobial activity against methicillin-susceptible Staphylococcus aureus ATCC 11632 infected in human THP-1 cells assessed as change in bacterial count after 24 hrs at pH 7.4; type: functional, organism-based; conditions: ATCC 11632, THP-1, 24 h; how it was run: as §2
[19] = system: Staphylococcus aureus; experiment: Bacteriostatic activity against methicillin-susceptible Staphylococcus aureus ATCC 25923 infected in human keratinocytes assessed as change in bacterial count after 24 hrs; type: functional; how it was run: as §4
[20] = system: Staphylococcus aureus; experiment: Antimicrobial activity against hospital-acquired methicillin-resistant Staphylococcus aureus ATCC 33591 infected in human THP-1 cells assessed as change in bacterial count after 24 hrs at pH 5.5; type: functional, organism-based; conditions: ATCC 33591, THP-1, 24 h; how it was run: as §2

Compound: Nc1nc(/C(=N/O)C(=O)N[C@@H]2C(=O)N3C(C(=O)O)=C(/C=C4\CCN([C@@H]5CCNC5)C4=O)CS[C@H]23)ns1 [CEFTOBIPROLE]
- log10cfu [1]: -1.02
- fold change (FC) [2]: 4
- Activity [3]: 1.45 × MIC
- log10cfu [4]: -1.14
- log10cfu [5]: 2.74
- log10cfu [6]: 3.45
- EC50 [7]: 0.28 ×MIC
- EC50 [8]: 0.41 × MIC
- EC50 [9]: 0.28 ×MIC
- EC50 [10]: 0.07 µg/mL (≈ 0.131 µM)
- Activity [11]: 1.19 × MIC
- log10cfu [12]: -0.94
- log10cfu [13]: 2.46
- EC50 [14]: 0.33 ×MIC
- log10cfu [15]: 1.01
- log10cfu [16]: -0.9
- log10cfu [17]: -1.02
- EC50 [18]: 0.2 × MIC
- Activity [19]: 0.91 mg/L
- EC50 [20]: 0.77 × MIC
